Experimental data taken from ChEMBL document CHEMBL1275442, “Pharmacokinetics and tissue distribution of anidulafungin in rats” (Antimicrob Agents Chemother, 2008).

Experiments:
Assay type in all cases: ADME, organism-based
[1] = system: Kidney; experiment: Drug level in Long Evans rat kidney assessed as low disposition of radioactivity per gram of tissue at 5 mg/kg, iv administered as single bolus dose measured 168 hrs postdose by autoradiography; parameters: dose 5 mg/kg, route intravenous; conditions: in vivo
How it was run: (§1)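 Male pigmented Long Evans (HsdBlu:LE) rats, 7.5 weeks old, 202 to 217 g, single iv [¹⁴C]anidulafungin; one rat per sampling time. Euthanized by isoflurane and cardiac-puncture exsanguination. Sagittal whole-body sections quantified by phosphorimaging autoradiography, single samples corrected for section thickness across multiple sections per tissue. Concentrations (μg eq/g drug-derived radioactivity) interpolated from least-squares standard curves per scan.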

[2] = system: Spleen; experiment: Drug level in Long Evans rat spleen assessed as radioactivity per gram of tissue at 5 mg/kg, iv administered as single bolus dose measured 0.5 hrs postdose by autoradiography; parameters: dose 5 mg/kg, route intravenous; conditions: in vivo
How it was run: (§2)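 Male pigmented Long Evans (HsdBlu:LE) rats, 7.5 weeks old and 202 to 217 g, got a single iv dose of [14C]anidulafungin at 5 mg/kg. One rat per time point (0.5, 6, 12, 24, 72, 168 h) was euthanised by isoflurane and cardiac-puncture exsanguination. Sagittal whole-body sections were quantified by phosphorimaging. Samples were thickness-corrected, and concentrations (μg eq/g) were interpolated from least-squares standard curves.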

[3] = system: Blood; experiment: Drug level in Long Evans rat blood assessed as radioactivity per gram of tissue at 5 mg/kg, iv administered as single bolus dose measured 0.5 hrs postdose by autoradiography; parameters: dose 5 mg/kg, route intravenous; conditions: in vivo
How it was run: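 Male pigmented Long Evans rats, 7.5 weeks, 202–217 g, given one IV dose of [¹⁴C]anidulafungin, 5 mg/kg. Euthanised under isoflurane with cardiac exsanguination, one rat per time. Sagittal whole-body sections quantified by phosphorimaging, corrected for section thickness. Concentrations in μg eq/g interpolated from least-squares standard curves.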

[4] = system: Blood; experiment: Drug level in Long Evans rat blood assessed as radioactivity per gram of tissue at 5 mg/kg, iv administered as single bolus dose measured 6 hrs postdose by autoradiography; parameters: dose 5 mg/kg, route intravenous; conditions: in vivo; how it was run: as §1
[5] = Cmax in F344 rat liver at 5 mg/kg, iv administered as single bolus dose after 5 min by HPLC method; parameters: dose 5 mg/kg, route intravenous
How it was run: (§3)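 Male F344 rats, 10–11 weeks, 223.6–243.8 g, given one IV dose of [¹⁴C]anidulafungin, 5 mg/kg, over about 5 min. Tissues and blood sampled at 0.083–72 h (n = 3 rats per time). Parent drug measured by HPLC; LLOQ/ULOQ were 20/5,120 ng/ml for plasma and 220/56,320 ng/g for tissue. Noncompartmental parameters taken from the composite mean profile.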

[6] = system: Liver; experiment: Drug level in Long Evans rat liver assessed as high disposition of radioactivity per gram of tissue at 5 mg/kg, iv administered as single bolus dose measured 72 hrs postdose by autoradiography; parameters: dose 5 mg/kg, route intravenous; conditions: in vivo; how it was run: as §1
[7] = system: Spleen; experiment: Drug level in Long Evans rat spleen assessed as radioactivity per gram of tissue at 5 mg/kg, iv administered as single bolus dose measured 168 hrs postdose by autoradiography; parameters: dose 5 mg/kg, route intravenous; conditions: in vivo; how it was run: as §2
[8] = system: Cerebrospinal fluid; experiment: Drug level in Long Evans rat cerebrospinal fluid assessed as radioactivity per gram of tissue at 5 mg/kg, iv administered as single bolus dose measured 72 hrs postdose by autoradiography; parameters: dose 5 mg/kg, route intravenous; conditions: in vivo; how it was run: as §1
[9] = system: Kidney; experiment: Drug level in Long Evans rat kidney assessed as high disposition of radioactivity per gram of tissue at 5 mg/kg, iv administered as single bolus dose measured 0.5 hrs postdose by autoradiography; parameters: dose 5 mg/kg, route intravenous; conditions: in vivo; how it was run: as §1
[10] = system: Liver; experiment: AUC (0 to infinity) in F344 rat liver assessed as total compound-derived radioactivity per gram of tissue at 5 mg/kg, iv administered as single bolus dose […]; parameters: time infinity, dose 5 mg/kg, route intravenous; conditions: in vivo
How it was run: (§4)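 Same F344 study: single 5 mg/kg IV [¹⁴C]anidulafungin given over about 5 min. Total drug-derived radioactivity (parent plus metabolites) counted by liquid scintillation, in […]. Noncompartmental analysis of the composite mean profile.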

[11] = Cmax in F344 rat kidney at 5 mg/kg, iv administered as single bolus dose after 30 min by HPLC method; parameters: dose 5 mg/kg, route intravenous; how it was run: as §3
[12] = system: Blood; experiment: Cmax in F344 rat blood assessed as total compound-derived radioactivity per gram of tissue at 5 mg/kg, iv administered as single bolus dose […]; parameters: dose 5 mg/kg, route intravenous; conditions: in vivo; how it was run: as §4
[13] = system: Kidney; experiment: Tmax in F344 rat kidney assessed as total compound-derived radioactivity at 5 mg/kg, iv administered as single bolus dose […]; parameters: dose 5 mg/kg, route intravenous; conditions: in vivo
How it was run: (§5)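 Male F344 rats, 10 to 11 weeks old and 223.6 to 243.8 g, got one iv dose of [14C]anidulafungin at 5 mg/kg over about 5 min. Blood, CSF, kidney, liver, lung, quadriceps, spleen and skin were sampled predose and at 0.083 to 72 h, 3 rats per time. Total radioactivity (parent plus metabolites) was measured by liquid scintillation counting. Parameters were noncompartmental, from a composite mean profile.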

[14] = system: Lung; experiment: AUC (0 to 24 hrs) in F344 rat lung assessed as total compound-derived radioactivity per gram of tissue at 5 mg/kg, iv administered as single bolus dose […]; parameters: time < 24 hr, dose 5 mg/kg, route intravenous; conditions: in vivo; how it was run: as §4
[15] = system: Plasma; experiment: Tmax in F344 rat plasma assessed as total compound-derived radioactivity at 5 mg/kg, iv administered as single bolus dose […]; parameters: dose 5 mg/kg, route intravenous; conditions: in vivo; how it was run: as §5
[16] = system: Kidney; experiment: Cmax in F344 rat kidney assessed as total compound-derived radioactivity per gram of tissue at 5 mg/kg, iv administered as single bolus dose after 30 mins by HPLC method; parameters: dose 5 mg/kg, route intravenous; conditions: in vivo, 0.5 h; how it was run: as §4
[17] = Drug level in Long Evans rat eye assessed as radioactivity per gram of tissue at 5 mg/kg, iv administered as single bolus dose measured 12 hrs postdose by autoradiography; parameters: dose 5 mg/kg, route intravenous; conditions: in vivo; how it was run: as §1
[18] = system: Zone of skin; experiment: Drug level in Long Evans rat skin assessed as radioactivity per gram of tissue at 5 mg/kg, iv administered as single bolus dose measured 24 hrs postdose by autoradiography; parameters: dose 5 mg/kg, route intravenous; conditions: in vivo; how it was run: as §2
[19] = system: Kidney; experiment: AUC (0 to infinity) in F344 rat kidney assessed as total compound-derived radioactivity per gram of tissue at 5 mg/kg, iv administered as single bolus dose […]; parameters: time infinity, dose 5 mg/kg, route intravenous; conditions: in vivo; how it was run: as §4
[20] = system: Zone of skin; experiment: Cmax in F344 rat skin assessed as total compound-derived radioactivity per gram of tissue at 5 mg/kg, iv administered as single bolus dose […]; parameters: dose 5 mg/kg, route intravenous; conditions: in vivo; how it was run: as §4
[21] = system: Lung; experiment: Drug level in Long Evans rat lung assessed as radioactivity per gram of tissue at 5 mg/kg, iv administered as single bolus dose measured 12 hrs postdose by autoradiography; parameters: dose 5 mg/kg, route intravenous; conditions: in vivo; how it was run: as §1
[22] = system: Plasma; experiment: Half life in F344 rat plasma assessed as total compound-derived radioactivity at 5 mg/kg, iv administered as single bolus dose […]; parameters: dose 5 mg/kg, route intravenous; conditions: in vivo; how it was run: as §5
[23] = system: Muscle tissue; experiment: Cmax in F344 rat muscle assessed as total compound-derived radioactivity per gram of tissue at 5 mg/kg, iv administered as single bolus dose […]; parameters: dose 5 mg/kg, route intravenous; conditions: in vivo; how it was run: as §4
[24] = system: Kidney; experiment: Drug level in Long Evans rat kidney assessed as low disposition of radioactivity per gram of tissue at 5 mg/kg, iv administered as single bolus dose measured 24 hrs postdose by autoradiography; parameters: dose 5 mg/kg, route intravenous; conditions: in vivo; how it was run: as §1
[25] = system: Blood; experiment: Drug level in Long Evans rat blood assessed as radioactivity per gram of tissue at 5 mg/kg, iv administered as single bolus dose measured 72 hrs postdose by autoradiography; parameters: dose 5 mg/kg, route intravenous; conditions: in vivo; how it was run: as §1
[26] = system: Muscle tissue; experiment: Tmax in F344 rat muscle assessed as total compound-derived radioactivity at 5 mg/kg, iv administered as single bolus dose […]; parameters: dose 5 mg/kg, route intravenous; conditions: in vivo; how it was run: as §5
[27] = system: Kidney; experiment: Drug level in Long Evans rat kidney assessed as low disposition of radioactivity per gram of tissue at 5 mg/kg, iv administered as single bolus dose measured 72 hrs postdose by autoradiography; parameters: dose 5 mg/kg, route intravenous; conditions: in vivo; how it was run: as §1

Work on `CCCCCOc1ccc(-c2ccc(-c3ccc([14C](=O)N[C@H]4C[C@@H](O)[C@@H](O)NC(=O)[C@@H]5[C@@H](O)[C@@H](C)CN5C(=O)[C@H]([C@@H](C)O)NC(=O)[C@H]([C@H](O)[C@@H](O)c5ccc(O)cc5)NC(=O)[C@@H]5C[C@@H](O)CN5C(=O)[C@H]([C@@H](C)O)NC4=O)cc3)cc2)cc1` [14C-ANIDULAFUNGIN] yielded a Drug uptake [1] of 0.7 ugequiv, a Drug uptake [2] of 20.67 ugequiv and a Drug uptake [3] of 6.85 ugequiv. For the same compound, the Drug uptake [4] was 5.07 ugequiv, the Cmax [5] was 15900 ng/g and the Drug uptake [6] was 16.9 ugequiv. It also gave a Drug uptake [7] of 1.53 ugequiv, a Drug uptake [8] of 3.37 ugequiv and a Drug uptake [9] of 18.09 ugequiv. It also gave an AUC [10] of 2656.38 ugequiv.hr/g, a Cmax [11] of 16100 ng/g and a Cmax [12] of 14.78 ugequiv/g. It also gave a Tmax [13] of 30 min, an AUC [14] of 934.92 ugequiv.hr/g and a Tmax [15] of 4.98 min. For the same compound, the Cmax [16] was 19.63 ugequiv/g, the Drug uptake [17] was 1.36 ugequiv and the Drug uptake [18] was 3.5 ugequiv. The AUC [19] was 1437.94 ugequiv.hr/g, the Cmax [20] was 5.4 ugequiv/g and the Drug uptake [21] was 5.64 ugequiv. For the same compound, the t1/2 [22] was 37.4 h, the Cmax [23] was 4.16 ugequiv/g and the Drug uptake [24] was 4.41 ugequiv. It also gave a Drug uptake [25] of 0.85 ugequiv, a Tmax [26] of 30 min and a Drug uptake [27] of 1.97 ugequiv.
